Assay results from ChEMBL document CHEMBL2375315, “Alkaloids from the deep-sea-derived fungus Aspergillus westerdijkiae DFFSCS013” (J Nat Prod, 2013).

Assays:
Type in all cases: functional, cell-based
MCF7 = assay: Cytotoxicity against human MCF7 cells by MTT assay
Summary of the method: (§1)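 Human tumour lines (erythroid leukemic K562, promyelocytic leukemia HL-60, breast adenocarcinoma MCF-7, lung carcinoma A549) exposed to compounds; viability read by MTT method, following a previously published protocol; IC50 values derived.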

K562 = assay: Cytotoxicity against human K562 cells by MTT assay; summary of the method: as §1
A549 = assay: Cytotoxicity against human A549 cells by MTT assay; summary of the method: as §1
HL-60 = assay: Cytotoxicity against human HL60 cells by MTT assay; summary of the method: as §1

Row | SMILES | IC50 (MCF7) | IC50 (K562) | IC50 (A549) | IC50 (HL-60)
1 | O=C1NCc2nc3c(O)cccc3c(=O)n2-c2ccccc21 | > 10 µM | > 10 µM | > 10 µM | > 10 µM
2 | C[C@@H]1NC(=O)c2ccccc2-n2c1nc1c(O)cccc1c2=O | > 10 µM | > 10 µM | > 10 µM | > 10 µM
3 | CC1(C)C=Cc2c3c(cc(Cl)c2O1)[C@@]1(C(=O)N3)[C@H](O)[C@@]23NC(=O)[C@]4(CCCN4C2=O)C[C@H]3C1(C)C | > 10 µM | 44 µM | > 10 µM | > 10 µM
4 | CC1(C)C=Cc2c(ccc3c2NC(=O)[C@@]32[C@@H](O)[C@@]34NC(=O)[C@]5(CCCN5C3=O)C[C@H]4C2(C)C)O1 | > 10 µM | 53 µM | > 10 µM | > 10 µM
5 | CC(C)CC(=O)OC(/C(=N/O)C(N)=O)C(C)C (configuration not stated) | > 10 µM | > 10 µM | > 10 µM | > 10 µM
6 | CC1(C)C=Cc2c(ccc3c2NC(=O)[C@@]32[C@H](O)[C@@]34NC(=O)[C@]5(CCCN5C3=O)C[C@H]4C2(C)C)O1 [SCLEROTIAMIDE] | > 10 µM | 26 µM | > 10 µM | 45 µM
7 | C[C@H]1NC(=O)c2ccccc2-n2c1nc1ccccc1c2=O | > 10 µM | > 10 µM | > 10 µM | > 10 µM
8 | C[C@@H]1NC(=O)c2ccccc2-n2c1nc1c(c2=O)C=CC=CO1 | > 10 µM | > 10 µM | > 10 µM | > 10 µM
